These results are taken from PMC3212727 (The Journal of Experimental Medicine, 2006).

In test [1] the test system is TAP1-GFP in MelJuSo cells. The test is described as follows: TAP mobility assay. In kind it is cell-based, human. To be noted: FRAP; for initial increase in intracellular peptides: measured 1 h after irradiation, Fig. 2A and unpublished data. The procedure, abridged:
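FRAP was run at 37°C on MelJuSo cells stably expressing TAP1-GFP, imaged 1 h after 4 Gy γ-irradiation. Some cells were pretreated with 10 μM lactacystin for 30 min, ATP-depleted with 0.05% NaAz plus […] 2-deoxyglucose for 30 min, or given cycloheximide. An ER spot was bleached at full laser power and recovery followed with an attenuated beam. Diffusion coefficient came from bleach-corrected recovery half-times: ≥3 experiments, mean ± SD.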

Test [2] concerns MC38 cells. The test is described as follows: 111In release cytotoxicity assay with gp70-specific CTL. In kind it is cell-based, mouse. As to conditions: 20 nM rapamycin 24 h, then 18 h with CTL.
The subject of test [3] is mTOR pathway. The test is described as follows: Biosynthetic labeling and immunoprecipitation of MHC molecules. The format is cell-based, human. As to conditions: HLA-A2-GFP MelJuSo, 0, 10 or 20 Gy, 6 h, 10 nM rapamycin, 35S-methionine/cystein 1 h.
Test [4] concerns mTOR pathway. In words: Surface MHC class I expression of MelJuSo cells. In kind it is cell-based, human. As to conditions: 25 Gy, 20 nM rapamycin, W6/32 flow cytometry, n = 4. In short, it runs like this: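 Human melanoma MelJuSo cells received 0–25 Gy γ-irradiation (137Cs, 0.75 Gy/min). They were cultured for the stated times with or without 20 nM rapamycin, stained for surface MHC class I with W6/32 and analysed by flow cytometry, with a background control lacking primary antibody. Mean fluorescence intensity was expressed relative to nonirradiated control cells.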

For test [5], the system named is MC38 cells. The test is described as follows: H2-Kb expression of MC38 cells by flow cytometry. In kind it is cell-based, mouse. To be noted: MC38, 20 Gy, 24 h, 20 nM rapamycin; FITC mAb H-2Kb. The procedure, abridged: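 MC38 murine colon adenocarcinoma cells (H-2b) were γ-irradiated with 20 Gy (137Cs, 0.75 Gy/min) and cultured 24 h with or without 20 nM rapamycin. They were then stained with FITC-labelled anti-H-2Kb mAb and analysed by flow cytometry against an isotype control antibody. Percentage of positive cells and mean fluorescence intensity were reported.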

For test [6], the system named is mTOR pathway. The test is described as follows: GFP expression of irradiated MelJuSo cells by flow cytometry. In kind it is cell-based, human. As to conditions: 20 nM rapamycin. In short, it runs like this:
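MelJuSo cells stably transfected with EGFP in pcDNA3 (CMV promoter) received 0 or 25 Gy γ-irradiation (137Cs, 0.75 Gy/min), with or without 20 nM rapamycin. GFP fluorescence was read by flow cytometry at 0, 4 or 24 h after irradiation. n = 6, mean ± SD.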
In general terms: In flow cytometry, cells or beads pass a laser one at a time.

For the compound `C[C@@H]1C[C@@H]([C@H](O)CC2CC(=O)NC(=O)C2)C(=O)[C@@H](C)C1` [cycloheximide], in test [1], the “initial increase in intracellular peptides” value was “not inhibited”. The “TAP activity in irradiated cells” value in test [1] (pretreatment before irradiation, 4 Gy, measured 1 h later, n = 9) is given as “no effect on TAP activity”.

On to `CO[C@H]1C[C@@H]2CC[C@@H](C)[C@@](O)(O2)C(=O)C(=O)N2CCCC[C@H]2C(=O)O[C@H]([C@H](C)C[C@@H]2CC[C@@H](O)[C@H](OC)C2)CC(=O)[C@H](C)/C=C(\C)[C@@H](O)[C@@H](OC)C(=O)[C@H](C)C[C@H](C)/C=C/C=C/C=C/1C` [rapamycin], for which, in test [1], the “initial increase in intracellular peptides” value is given as “not inhibited”. Besides, the “lysis of irradiated MC38 cells by gp70-specific CTL” value in the test on MC38 cells [2] (20 Gy, E:T 100:1 to 3.125:1) is on record as “enhanced lysis in a rapamycin-dependent fashion”. For the same compound, in the test with MC38 cells [2] (MC38, no radiation), the “CTL recognition of nonirradiated cells” value is reported as “no effect”. Besides, in the test with mTOR pathway [3], the “translation of GFP-tagged and endogenous MHC class I molecules, H chains and MHC class II molecules” value is reported as “inhibited”. The “MHC class I expression 4 h after irradiation” value with mTOR pathway [4] (4 h) is “No effect”. Moreover, in the test with mTOR pathway [4] (24 h), the “radiation-induced increase in MHC class I expression 24 h after irradiation” value is listed as “markedly reduced”. In the test with MC38 cells [5], the “radiation-induced up-regulation of MHC class I expression” value is “can be inhibited”. In addition, in the test on mTOR pathway [6] (MelJuSo-EGFP (CMV promoter), 25 Gy, 24 h, n = 6), the “GFP expression in response to ionizing radiation” value is given as “no increase in GFP expression”. Further, the “GFP expression in nonirradiated cells” value with mTOR pathway [6] (MelJuSo-EGFP, no radiation) is “decreased GFP expression”.
